ChEMBL document CHEMBL4261533, “Identification of potent cholecystokinin-B receptor antagonists: synthesis, molecular modeling and anti-cancer activity against pancreatic cancer cells” (Medchemcomm, 2017)
The source made the active and inactive calls. The rule behind the calls is not given here.

How the values were obtained:
[1] = target: T1, Gastrin/cholecystokinin type B receptor (Mus musculus) (UniProt P56481); assay: Inhibition of CCK-B receptor in lumen perfused albino mouse stomach assessed as reduction in boc-pentagastrin-induced gastric acid secretion after 45 mins relative to control; format: functional
T1 sequence (whole entry): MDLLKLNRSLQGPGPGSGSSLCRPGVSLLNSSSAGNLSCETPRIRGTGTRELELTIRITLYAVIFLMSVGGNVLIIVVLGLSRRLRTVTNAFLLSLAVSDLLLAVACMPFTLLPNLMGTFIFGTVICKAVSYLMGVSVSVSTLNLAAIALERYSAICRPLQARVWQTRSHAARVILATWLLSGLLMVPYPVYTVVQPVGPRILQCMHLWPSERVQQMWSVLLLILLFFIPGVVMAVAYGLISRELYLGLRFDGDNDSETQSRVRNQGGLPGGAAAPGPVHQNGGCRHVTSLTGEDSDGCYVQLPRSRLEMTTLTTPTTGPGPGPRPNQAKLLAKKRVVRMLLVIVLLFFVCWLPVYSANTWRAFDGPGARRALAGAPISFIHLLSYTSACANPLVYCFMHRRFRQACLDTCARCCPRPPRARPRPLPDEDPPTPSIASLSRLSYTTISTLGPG
Procedure, shortened: (§1)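 Whole stomach excised from albino mice (25–30 g), lumen-perfused in an organ bath. Effluent pH monitored continuously with a pH probe. Acid output driven by sub-maximal Boc-pentagastrin (10 nM), measured before and 45 min after incubation with test compound. Percentage inhibition calculated.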

[2] = target: T2, Gastrin/cholecystokinin type B receptor (Rattus norvegicus, UniProt P30553); assay: Displacement of [125I]-BH-CCK-8 from CCK-B receptor in rat cerebral cortex plasma membrane after 1 hr by liquid scintillation counting method; format: cell membranes
T2 sequence (P30553 whole entry): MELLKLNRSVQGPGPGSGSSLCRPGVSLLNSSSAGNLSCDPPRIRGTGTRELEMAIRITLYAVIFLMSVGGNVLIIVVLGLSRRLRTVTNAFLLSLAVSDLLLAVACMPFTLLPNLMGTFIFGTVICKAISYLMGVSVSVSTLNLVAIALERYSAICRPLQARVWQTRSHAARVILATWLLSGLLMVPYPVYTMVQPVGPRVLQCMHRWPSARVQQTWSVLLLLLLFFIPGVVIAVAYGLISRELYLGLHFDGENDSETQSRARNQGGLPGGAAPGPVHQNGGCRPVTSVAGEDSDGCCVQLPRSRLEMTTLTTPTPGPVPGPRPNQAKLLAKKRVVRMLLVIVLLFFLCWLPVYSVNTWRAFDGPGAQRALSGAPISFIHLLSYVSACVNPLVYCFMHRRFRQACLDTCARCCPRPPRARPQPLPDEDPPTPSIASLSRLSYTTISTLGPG
Procedure, shortened: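 Rat cerebral cortex plasma membrane (100 μg per tube), receptor solubilized in detergent. Non-specific binding defined with 1 μM unlabeled CCK-8s. Bound and free ligand separated on filter mats, counted by liquid scintillation. IC50 by non-linear least-squares fitting.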

MIA PaCa-2 [3] = assay: Cytotoxicity against human MIAPaCa2 cells assessed as reduction in cell viability after 24 hrs by MTT assay; format: functional, cell-based; conditions: MIA PaCa-2, 24 h
Procedure, shortened: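 MiaPaca-2 cells seeded at 1000/well, incubated 24 h at 37 °C, 5% CO2, then exposed to varying compound concentrations in 200 μL standard growth medium for 24 h. MTT (5 mg/mL stock in PBS) added for 4 h at 37 °C. Formazan dissolved in DMSO, absorbance read at 540 nm. IC50 taken from dose–response graphs.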

[4] = target: T1, Gastrin/cholecystokinin type B receptor (Mus musculus); assay: Inhibition of CCK-B receptor in lumen perfused albino mouse stomach assessed as reduction in boc-pentagastrin-induced gastric acid secretion at 100 nM after 45 mins relative to control; format: functional; procedure, shortened: as §1
[5] = target: T1, Gastrin/cholecystokinin type B receptor (Mus musculus); assay: Inhibition of CCK-B receptor in lumen perfused albino mouse stomach assessed as reduction in boc-pentagastrin-induced gastric acid secretion at 1 uM after 45 mins relative to control; format: functional; procedure, shortened: as §1
[6] = target: T3, Gastrin/cholecystokinin type B receptor (Homo sapiens, UniProt P32239); assay: Displacement of [125I]-gastrin17 from CCK-B receptor (unknown origin)
T3 sequence (P32239 whole entry): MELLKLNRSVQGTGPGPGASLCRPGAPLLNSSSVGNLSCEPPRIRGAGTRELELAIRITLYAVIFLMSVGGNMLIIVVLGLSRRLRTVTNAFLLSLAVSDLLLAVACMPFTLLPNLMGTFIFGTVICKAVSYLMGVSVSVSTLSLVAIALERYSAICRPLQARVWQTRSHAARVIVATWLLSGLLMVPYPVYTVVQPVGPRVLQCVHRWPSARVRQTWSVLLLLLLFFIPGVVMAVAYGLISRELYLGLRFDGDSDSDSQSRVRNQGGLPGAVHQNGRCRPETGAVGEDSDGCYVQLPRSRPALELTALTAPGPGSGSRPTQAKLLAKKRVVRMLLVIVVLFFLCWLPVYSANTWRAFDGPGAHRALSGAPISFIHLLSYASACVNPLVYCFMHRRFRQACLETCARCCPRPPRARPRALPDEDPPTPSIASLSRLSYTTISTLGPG

MIA PaCa-2 [7] = assay: Inhibition of boc-pentagastrin-induced cell proliferation in human MIAPaCa2 cells at 1 to 10 uM up to 120 hrs by MTT assay; format: functional, cell-based
Procedure, shortened: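 MiaPaca-2 cells seeded at 4000/well in 10% FCS-DMEM, then made quiescent for 24 h in incomplete medium. Boc-pentagastrin and/or antagonist (1 or 10 μM) added in incomplete medium; medium with the same concentrations replaced daily. MTT read after 48–120 h, absorbance at 540 nm. DMSO control at each time point set as 100%.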

MIA PaCa-2 [8] = assay: Cytotoxicity against human MIAPaCa2 cells assessed as reduction in cell viability at 1 to 10 uM after 72 hrs by MTT assay; format: functional, cell-based
[9] = target: T1, Gastrin/cholecystokinin type B receptor (Mus musculus); assay: Inhibition of CCK-B receptor in lumen perfused albino mouse stomach assessed as reduction in boc-pentagastrin-induced gastric acid secretion at 300 nM after 45 mins relative to control; format: functional; procedure, shortened: as §1

SMILES	inhibition [1]	IC50 [2] [nM]	inhibition [4] [%]	inhibition [5] [%]	inhibition [9] [%]	IC50 (MIA PaCa-2 [3]) [µM]	IC50 [6] [nM]	inhibition (MIA PaCa-2 [7])	Activity (MIA PaCa-2 [8])
O=C1Nc2ccccc2/C1=N/Nc1nc2ccccc2c(=O)n1-c1cccc(Br)c1	Dose-dependent effect	19.5	62	–	–	200	–	–	–
CCOc1ccc(-n2c(N/N=C3\C(=O)Nc4ccccc43)nc3ccccc3c2=O)cc1	Dose-dependent effect	17.4	48	–	–	80	–	–	–
O=C(O)c1cccc(NC(=S)NNc2nc3ccccc3c(=O)n2-c2ccccc2)c1	Dose-dependent effect	975	–	48	–	180	–	–	–
Cc1cccc(NC(=O)NC2N=C(c3ccccc3)c3ccccc3N(C)C2=O)c1 (stereo not drawn)	–	–	–	–	–	0.0018	–	–	–
O=C1Nc2ccccc2/C1=N/Nc1nc2ccccc2c(=O)n1-c1cccc(Cl)c1	Dose-dependent effect	384	58	–	–	92	–	–	–
CNc1cccc(NC(=O)NC2N=C(c3ccccn3)c3ccccc3N(CC(=O)C(C)(C)C)C2=O)c1 (stereo not drawn)	–	–	–	–	–	–	0.1	–	–
CCOc1ccc(-n2c(NNC(=S)Nc3ccc(Cl)cc3)nc3ccccc3c2=O)cc1	Dose-dependent effect	11.5	58	–	–	250	–	–	–
O=C1Nc2ccccc2/C1=N/Nc1nc2ccccc2c(=O)n1-c1ccc(Cl)cc1	Dose-dependent effect	–	58	–	–	100	–	–	–
Cc1ccc(-n2c(N/N=C3\C(=O)Nc4ccccc43)nc3ccccc3c2=O)cc1	Dose-dependent effect	56.5	–	–	67	10	–	Active	Active

Continued, in another order:

inhibition [1]	IC50 [2] [nM]	inhibition [4] [%]	inhibition [5] [%]	inhibition [9] [%]	SMILES	IC50 (MIA PaCa-2 [3]) [µM]	IC50 [6] [nM]	inhibition (MIA PaCa-2 [7])	Activity (MIA PaCa-2 [8])
Dose-dependent effect	0.2	39	–	–	O=C(O)c1cccc(NC(=S)NNc2nc3ccccc3c(=O)n2-c2ccc(Br)cc2)c1	200	–	–	–
Dose-dependent effect	0.66	58	–	–	CCOc1ccc(-n2c(NNC(=S)Nc3cccc(C(=O)O)c3)nc3ccccc3c2=O)cc1	280	–	–	–
Dose-dependent effect	8.64	62	–	–	O=C(O)c1cccc(NC(=S)NNc2nc3ccccc3c(=O)n2-c2cccc(Br)c2)c1	150	–	–	–
Dose-dependent effect	9.71	53	–	–	CCOc1ccc(NC(=S)NNc2nc3ccccc3c(=O)n2-c2ccc(Cl)cc2)cc1	80	–	–	–
Dose-dependent effect	2	39	–	–	CCOc1ccc(-n2c(NNC(=S)Nc3ccc(Br)cc3)nc3ccccc3c2=O)cc1	10	–	Active	Active
